Measurements reported in ChEMBL document CHEMBL5150051, “Identification and Characterization of a Novel Indoleamine 2,3-Dioxygenase 1 Protein Degrader for Glioblastoma” (J Med Chem, 2022).
Activity calls are given as the source filed them. No cut-off for these calls is given here.

Columns and labels:
[1] = biological target: T1, Protein cereblon/Indoleamine 2,3-dioxygenase 1 (Homo sapiens, UniProt P14902+Q96SW2); experiment: Protac activity at IDO1/CRBN in IFNgamma-stimulated human PBMC cells isolated form GBM patient assessed as IDO1 degradation by measuring decrease in intracellular protein level measured after 24 hrs by Western blotting analysis; type: cell-based; settings: DDE = dose-dependent effect
[2] = biological target: T1, Protein cereblon/Indoleamine 2,3-dioxygenase 1; experiment: Protac activity at IDO1/CRBN in IFNgamma-stimulated human U87 cells assessed as IDO1 degradation by measuring decrease in protein level measured at 10 uM continuous upto 72 hrs by Western blotting analysis; settings: U87 cell
[3] = Drug uptake in C57BL/6 mouse brain at 25 mg/kg, ip measured after 6 hrs by equilibrium dialysis; type: ADME, organism-based; settings: in vivo
Method in brief: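 C57BL/6 mice received a single 25 mg/kg ip dose. Serum and brain were sampled at 0 to 24 h and the drug was quantified by mass spectrometry (n = 3 mice/dose). Binding to mouse brain homogenate was measured by 6 h equilibrium dialysis.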

[4] = biological target: T1, Protein cereblon/Indoleamine 2,3-dioxygenase 1; experiment: Protac activity at IDO1/CRBN in IFNgamma-stimulated human OVCAR-5 cells assessed as IDO1 degradation by measuring decrease in intracellular protein level measured after 24 hrs by Western blotting analysis; type: cell-based; settings: dose 1-10 µM, DDE = dose-dependent effect
[5] = biological target: T1, Protein cereblon/Indoleamine 2,3-dioxygenase 1; experiment: Protac activity at IDO1/CRBN in human U87 cells assessed as IDO1 degradation at 10 uM measured after compound washout by Western blotting analysis relative to control; type: cell-based
Method in brief: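 U87 cells exposed to PROTAC for 24 h, after which compound was fully withdrawn from the medium and culture continued without it for up to 48 h. IDO1 levels then assessed by western blot.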

[6] = biological target: T1, Protein cereblon/Indoleamine 2,3-dioxygenase 1; experiment: Protac activity at IDO1/CRBN in IFNgamma-stimulated human PANC-1 cells assessed as IDO1 degradation by measuring decrease in intracellular protein level measured after 24 hrs by Western blotting analysis; type: cell-based; settings: dose 1-10 µM, DDE = dose-dependent effect
Mus musculus = experiment: In vivo Protac activity at IDO1/CRBN in GL261 cells expressing mIDO1 cDNA mouse model assessed as decrease in IDO1 protein level in tumor measured at 25 mg/kg, ip
[7] = biological target: Indoleamine 2,3-dioxygenase 1 (Homo sapiens, UniProt P14902); experiment: Inhibition of human IDO1 expressed in Escherichia coli BL21(DE3) using D-tryptophan as substrate assessed as formation of kynurenine production; settings: DDE = dose-dependent effect
[8] = Drug uptake in C57BL/6 mouse serum at 10 to 100 mg/kg, ip treated 5 days/week for 3 weeks by LC/MS/MS analysis; type: ADME, organism-based; settings: in vivo, 504 h, dose 10-100 mg/kg
Method in brief: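 Male C57BL/6 mice dosed ip at 10, 25, 50 or 100 mg/kg, 5 days/week for 3 weeks, alongside vehicle. After 3 weeks, serum and brain homogenate were analysed by mass spectrometry for drug level; mean ± SEM, n = 3 mice/dose.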

[9] = Cmax in C57BL/6 mouse plasma at 25 mg/kg, ip; type: ADME, organism-based; parameters: dose 25 mg/kg, route ip
[10] = biological target: T1, Protein cereblon/Indoleamine 2,3-dioxygenase 1; experiment: Protac activity at CRBN/IDO1 in IFNgamma-stimulated human OVCAR-5 cells assessed as decrease in kynurenine level at 10 uM measured after 24 hrs by Ehrlich's test; type: cell-based
[11] = biological target: T1, Protein cereblon/Indoleamine 2,3-dioxygenase 1; experiment: Binding affinity to CRBN/IDO1 (unknown origin) assessed as ternary complex affinity by bio-layer interferometry assay; type: protein assay
Method in brief: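 For the ternary complex, compound was preincubated with a 25-fold molar excess of CRBN, and binding of this binary complex to IDO1 was followed in real time.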

Ido1/Crbn (Mus musculus) = Ido1/Crbn (Mus musculus) (UniProt P28776+Q8C7D2); experiment: Protac activity at IDO1/CRBN in IFNgamma-stimulated mouse GL261 cells assessed as IDO1 degradation by measuring decrease in intracellular protein level measured after 24 hrs by Western blotting analysis; type: cell-based; settings: dose 1-10 µM, DDE = dose-dependent effect
Sequence of Ido1/Crbn (Mus musculus) (P28776 whole entry, looked up): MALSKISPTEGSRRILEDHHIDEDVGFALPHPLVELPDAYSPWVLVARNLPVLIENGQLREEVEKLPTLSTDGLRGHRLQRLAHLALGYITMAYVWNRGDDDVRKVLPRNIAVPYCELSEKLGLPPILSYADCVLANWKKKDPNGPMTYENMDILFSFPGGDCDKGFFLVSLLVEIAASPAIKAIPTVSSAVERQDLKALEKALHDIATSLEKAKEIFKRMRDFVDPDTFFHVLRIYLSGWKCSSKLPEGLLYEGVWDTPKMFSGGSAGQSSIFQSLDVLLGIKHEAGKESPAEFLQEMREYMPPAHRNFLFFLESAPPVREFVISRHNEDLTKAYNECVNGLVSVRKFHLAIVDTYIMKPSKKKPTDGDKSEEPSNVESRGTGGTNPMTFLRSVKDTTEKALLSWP
Sequence of Ido1/Crbn (Mus musculus) (Q8C7D2 whole entry, looked up): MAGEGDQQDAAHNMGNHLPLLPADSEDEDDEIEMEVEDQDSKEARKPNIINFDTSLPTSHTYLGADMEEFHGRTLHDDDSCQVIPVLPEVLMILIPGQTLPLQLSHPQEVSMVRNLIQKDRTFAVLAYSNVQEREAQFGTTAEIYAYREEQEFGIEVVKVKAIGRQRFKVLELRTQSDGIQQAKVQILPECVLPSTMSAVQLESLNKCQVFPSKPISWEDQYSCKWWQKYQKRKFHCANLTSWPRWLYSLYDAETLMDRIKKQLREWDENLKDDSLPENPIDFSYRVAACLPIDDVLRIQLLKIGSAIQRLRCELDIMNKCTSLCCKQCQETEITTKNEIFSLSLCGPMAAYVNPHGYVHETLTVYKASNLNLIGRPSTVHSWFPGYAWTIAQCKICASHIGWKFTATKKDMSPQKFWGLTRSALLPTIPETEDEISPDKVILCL

T1 sequence (P14902 whole entry, looked up): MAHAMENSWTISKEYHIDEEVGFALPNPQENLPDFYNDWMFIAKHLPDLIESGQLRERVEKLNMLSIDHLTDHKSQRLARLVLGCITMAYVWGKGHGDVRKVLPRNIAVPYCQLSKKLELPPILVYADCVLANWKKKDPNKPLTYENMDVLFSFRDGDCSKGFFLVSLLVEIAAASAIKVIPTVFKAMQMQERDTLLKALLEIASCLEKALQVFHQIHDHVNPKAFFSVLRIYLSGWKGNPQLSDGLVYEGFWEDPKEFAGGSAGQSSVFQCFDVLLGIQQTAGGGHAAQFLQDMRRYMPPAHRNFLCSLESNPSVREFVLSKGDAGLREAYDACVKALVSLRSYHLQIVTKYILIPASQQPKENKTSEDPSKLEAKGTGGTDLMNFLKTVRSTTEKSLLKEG
T1 sequence (Q96SW2 whole entry, looked up): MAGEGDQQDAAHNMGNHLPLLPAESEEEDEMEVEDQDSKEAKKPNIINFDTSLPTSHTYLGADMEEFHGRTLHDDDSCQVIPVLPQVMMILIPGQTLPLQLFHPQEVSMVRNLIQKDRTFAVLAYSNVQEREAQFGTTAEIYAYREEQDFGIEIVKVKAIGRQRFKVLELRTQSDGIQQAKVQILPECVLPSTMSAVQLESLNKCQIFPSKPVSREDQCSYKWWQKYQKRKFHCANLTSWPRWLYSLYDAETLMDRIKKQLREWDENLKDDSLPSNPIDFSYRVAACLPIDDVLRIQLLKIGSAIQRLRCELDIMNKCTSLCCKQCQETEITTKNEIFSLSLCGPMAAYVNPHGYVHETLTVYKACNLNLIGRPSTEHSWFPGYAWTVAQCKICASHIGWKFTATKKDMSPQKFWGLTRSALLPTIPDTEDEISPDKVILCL
Sequence of Indoleamine 2,3-dioxygenase 1 (P14902 whole entry, looked up): as the sequence (P14902 whole entry, looked up) above

For `C[C@@H](C(=O)Nc1ccc(OC2CCN(C(=O)CCOCCOCCNc3cccc4c3C(=O)N(C3CCC(=O)NC3=O)C4=O)CC2)cc1)[C@H]1CC[C@@H](c2ccnc3ccc(F)cc32)CC1` (stereo partly drawn), the Activity [1] was “Dde”, the Activity [2] was “Active” and the Drug uptake [3] was 99.8%. For the same compound, the Activity [4] was “Dde”, the Activity [5] was “Active” and the Activity [6] was “Dde”. For the same compound, the Activity (Mus musculus) was “Active”, the Activity [7] was “Dde” and the Drug uptake [8] was “Active”. The Cmax [9] was 365 µM, the inhibition [10] was “Active” and the K [11] was 117 nM. For the same compound, the Activity (Ido1/Crbn (Mus musculus)) was “Dde”.
